From PubChem BioAssay
CHRM4 agonist: human M4 muscarinic receptor agonists, primary screen, CHO-K1 cells, Fluo-8 calcium fluorescence; Muscarinic acetylcholine receptor M4 (Homo sapiens), P08173; CHO-K1 hM4/Gqi5; vehicle 0%, full acetylcholine response 100%; activation, % at 3 µM; actives 0.14% (n = 360,000); AID 624127, 2012;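 active = activation above the run mean over all test wells plus 3 SD, cut at about 32% in these data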;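 also: peak over basal fluorescence ratio per well then scaled between controls; 0% = DMSO wells and 100% = acetylcholine at EC100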
CHRM4 antagonist: human M4 muscarinic receptor antagonists, primary screen, CHO cells, Fluo-8 calcium fluorescence; Muscarinic acetylcholine receptor M4 (Homo sapiens), P08173; CHO-hM4 cells, ACh EC80; inhibition, % at 3 µM; actives 0.73% (n = 360,000); AID 624125, 2012;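 active = inhibition above its plate's cutoff, the mean inhibition of sample wells plus 3 SD, cut at about 27% in these data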;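 also: 0% = acetylcholine EC80 with DMSO and 100% = DMSO without agonist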
M5 antag: human M5 muscarinic receptor antagonists, primary screen, CHO cells, Fluo-8 calcium fluorescence | Muscarinic acetylcholine receptor M5 (Homo sapiens), P08912 | CHO-hM5 cells, ACh EC80 | inhibition, % at 3 µM | actives 0.59% (n = 360,000) | AID 624040, 2012;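 active = inhibition above a per-plate cutoff, the mean of that plate's test compounds plus 3 SD, cut at about 27% in these data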;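 also: 0% = acetylcholine EC80 with DMSO and 100% = DMSO without agonist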
Target sequence (P08912 whole entry, looked up): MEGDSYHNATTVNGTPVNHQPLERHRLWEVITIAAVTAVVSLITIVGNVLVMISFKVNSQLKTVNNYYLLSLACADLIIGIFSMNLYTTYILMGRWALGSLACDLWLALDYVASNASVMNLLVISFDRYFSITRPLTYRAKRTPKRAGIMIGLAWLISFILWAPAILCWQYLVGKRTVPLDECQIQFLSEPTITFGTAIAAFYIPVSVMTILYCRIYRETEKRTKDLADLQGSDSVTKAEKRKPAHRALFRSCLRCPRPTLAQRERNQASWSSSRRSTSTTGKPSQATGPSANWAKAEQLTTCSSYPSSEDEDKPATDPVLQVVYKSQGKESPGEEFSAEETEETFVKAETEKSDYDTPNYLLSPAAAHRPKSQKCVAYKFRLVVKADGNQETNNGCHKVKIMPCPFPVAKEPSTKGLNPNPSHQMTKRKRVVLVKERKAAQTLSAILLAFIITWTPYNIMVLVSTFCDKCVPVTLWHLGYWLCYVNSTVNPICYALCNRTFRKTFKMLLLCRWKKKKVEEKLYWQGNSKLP
M5 ag: human M5 muscarinic receptor agonists, primary screen, CHO-K1 cells, Fluo-8 calcium fluorescence. actives 0.19% (n = 360,000). activation, % at 3 µM. CHO-K1 hM5 cells; 0% DMSO wells, 100% maximal acetylcholine response. Muscarinic acetylcholine receptor M5 (Homo sapiens), P08912;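 active = activation above the run's mean over test compounds plus 3 SD, cut at about 23% in these data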;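 also: signal is peak over basal fluorescence ratio across the kinetic read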
M5 PAM: human M5 muscarinic receptor positive allosteric modulators, primary screen, CHO-K1 cells, Fluo-8 calcium fluorescence; Muscarinic acetylcholine receptor M5 (Homo sapiens), P08912; CHO-K1 hM5, ACh EC20 PAM; 0% = ACh EC20, 100% = ACh EC100; activation, % at 3 µM; actives 0.3% (n = 360,000); AID 624038, 2012;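 active = activation above the run cutoff, the mean activation of all test compounds plus 3 SD, cut at about 18% in these data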
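Assay system – human M5 receptor in CHO-K1 cells · Read-out – % activation, ACh-normalized · Technique – Fluo-8 calcium fluorescence · Dosing – single-point, 3 µM nominal · Incubation – Fluo-8 loading 80 min at 37 °C plus 30 min room temperature · Repeats – singlicate, one well per test compound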
CHRM4 PAM: human M4 muscarinic receptor positive allosteric modulators, primary screen, CHO-K1 cells, Fluo-8 calcium fluorescence; activation, % at 3 µM; actives 0.4% (n = 360,000); CHO-K1 hM4/Gqi5, ACh EC20; 0% = ACh EC20, 100% = maximal ACh; Muscarinic acetylcholine receptor M4 (Homo sapiens), P08173;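 active = activation above its plate's cutoff, the mean activation of sample wells plus 3 SD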
Numbers without * were called inactive; ! = a repeat was not active. Compounds with a hit are over-represented: about 1.8% of the library has one in this group of screens.

SMILES | CHRM4 agonist | CHRM4 antagonist | M5 antag | M5 ag | M5 PAM | CHRM4 PAM
CCOC(=O)c1ccc(S(=O)(=O)N2CCN(C(=O)c3cccc(S(=O)(=O)N4CC(C)OC(C)C4)c3)CC2)cc1 (stereo not given) | 3.9 | 10.9 | 9.9 | -5.1 | -1.0 | -5.0
O=C(CN1CCN(C(c2ccccc2)c2ccccc2)CC1)N1CCOCC1 | 1.6 | 37.4* | 24.3 | -5.4 | -14.3 | -15.8
CN(C)/C=C1\C(=O)N(C)N=C1C(F)(F)F | 0.9 | -5.4 | 2.1 | 0.6 | -1.6 | 2.6
C[N+](C)(C)CCNC(=O)c1ccccc1 | 1.4 | -7.4 | -17.2 | -2.2 | 8.9 | 22.6*
CC[C@H](C)[C@@H](CO)NC(=O)[C@H]1O[C@@H](n2ccc(N)nc2=O)[C@H](O)[C@@H]1O | 0.0 | -6.2 | 6.2 | 0.2 | -3.4 | 3.1
CNc1sc(C(=O)c2ccccc2F)c(N)c1-c1nc2ccccc2s1 | 2.9 | 34.1* | 4.5 | 2.1 | 7.4 | 22.1
O=C(CC[C@H]1O[C@@H](n2ccc(=O)[nH]c2=O)[C@H](O)[C@@H]1O)N1CCN(c2ccccn2)CC1 | 1.3 | -16.0 | -5.8 | 3.4 | 6.8 | 20.8*
CN(C)S(=O)(=O)c1ccc(NC(=O)c2cc(-c3cccs3)nc3ccccc23)cc1 | 22.0 | 34.4* | 22.5 | 2.5 | -21.1 | -37.9
COc1ccc(Cc2c(-c3ccccc3)nc3c4ccccc4ccn23)c(C)c1 | 0.1 | -0.4 | 10.4 | -1.5 | 0.0 | -1.7
Cc1cc(C)nc(SCC(=O)Nc2ccnc3ccccc23)n1 | 14.3 | 10.5 | 35.4* | 6.6 | -20.5 | -7.8
CCCCNc1c(-c2ccc(OC)c(SC(C)CC)c2)nc2cc(C)ccn12 (stereo not given) | 11.8 | 30.6*! | 8.1 | -4.2 | -22.3 | -11.2
Cn1c(=O)c2cc(NC(=O)NCc3ccccc3)ccc2n1C/C=C/c1ccccc1 | 1.9 | -6.9 | -4.8 | -0.8 | -0.4 | 5.4
COc1cccc(CNC(=O)C(C)n2ccc3cc(S(=O)(=O)N4CCCCCC4)ccc32)c1 (stereo not given) | 2.7 | 3.9 | 4.3 | -0.7 | -3.1 | -11.5
Cc1ccc(S(=O)(=O)N2C3CCCCC3O[C@H]2CC(=O)c2cccs2)cc1 (stereo not given in full) | 3.0 | -2.9 | -13.7 | 0.8 | 13.0 | -2.3
O=[N+]([O-])c1ccc(Oc2ccc(S(=O)(=O)Nc3ccccc3)cc2)cc1 | 38.7* | 53.1* | 42.6* | 18.6 | -21.3 | -40.1
Cc1cc(=O)[nH]c2c1c(-c1ccccc1)nn2C | 0.3 | 100.2* | -4.8 | -0.9 | 7.1 | -16.1
O=C(NCc1ccc(Br)cc1)OC1CC2CC1[C@H]1CCCCN1C2=O (stereo not given in full) | 4.8 | -13.1 | -4.8 | 2.0 | 0.9 | 7.3
CCOC(=O)C1CCCN(S(=O)(=O)c2ccc(S(=O)(=O)N(CC)CC)cc2)C1 (stereo not given) | 13.6 | 12.1 | 33.0* | -2.3 | -27.7 | -20.3
O=C(Nc1ccccc1C(=O)Nc1ccc(Cl)cc1)c1cccnc1 | 10.1 | -1.4 | 2.6 | -4.3 | -7.4 | -7.4
CCN(C(=O)c1ccc(=O)[nH]c1)c1c(N)n(Cc2ccccc2)c(=O)[nH]c1=O | 0.7 | 5.4 | 14.9 | 0.1 | 0.0 | 22.0*
CCCN1C(=O)S/C(=C/c2ccc(N3CCOCC3)o2)C1=O | 2.5 | 31.1* | 8.9 | 4.2 | 1.5 | -1.2
O=C(Nc1ccncc1)c1ccc2c(c1)C(=O)N(C1CCCCC1)C2=O | 19.0 | 41.7* | 30.8* | 5.8 | -40.7 | -12.9
CC1CCCN(c2nc3ccsc3c(=O)s2)C1 (stereo not given) | -2.7 | 28.1* | -0.4 | -7.4 | -10.0 | -29.3
O=C(Nc1cccc(C(=O)O)c1)/C(=C\c1ccccc1Cl)NC(=O)c1ccco1 | 2.7 | -0.4 | -3.0 | -2.9 | 2.2 | 21.0*
Cc1ccnc2nc(C(=O)Nc3nccs3)nn12 | 1.6 | -5.1 | -2.5 | -2.6 | -2.9 | 12.5
SMILES | CHRM4 agonist | CHRM4 antagonist | M5 antag | M5 ag | M5 PAM | CHRM4 PAM
CCc1ncc(CN2CCCC(C(=O)Nc3ccc(-c4cscn4)cc3)C2)cn1 (stereo not given) | 2.4 | 11.2 | 4.0 | -5.0 | -1.6 | 5.5
COc1ccc(C(=O)Nc2cc(Cl)ccc2OC(=O)c2ccc(OC)cc2)cc1 | 0.1 | -1.3 | 5.5 | -0.8 | -2.9 | -2.1
COC(=O)[C@@]12C[C@@H](CC(=O)N3CCCC3)C(=O)N(Cc3cccc4ccccc34)C1=CCC(C)(C)C2 | 8.8 | -0.5 | 18.9 | -0.4 | -7.4 | -4.2
Cc1csc(NC(=O)c2ccc(COc3ccccc3)o2)n1 | 10.7 | 9.2 | 16.1 | -0.9 | -7.5 | -9.1
CCCNC(=O)C(Cc1ccc(Cl)cc1)NC(=O)c1ccc(-c2ccccc2)cc1 (stereo not given) | 1.4 | -8.4 | -3.8 | 2.1 | 5.6 | 13.3
C=C(C)C1CC=C(C)/C(=N/NC(=O)COc2ccc(Cl)cc2)C1 (stereo not given) | 1.4 | -11.0 | 1.9 | -4.8 | 5.3 | 19.8*
O=C(NCCOc1ccccc1)c1cccc(S(=O)(=O)N2CCN(Cc3ccccc3)CC2)c1 | 7.2 | -7.7 | 5.1 | 0.2 | -9.9 | -7.5
Cc1noc(C(=O)Nc2ccc(F)c(Cl)c2)c1Cl | 2.3 | 95.2* | 18.6 | 0.5 | -16.5 | -21.2
CCn1cc(C(=O)NCCCN2CC(C)CC(C)C2)c(=O)c2cc(S(=O)(=O)N(C)C3CCCCC3)ccc21 (stereo not given) | 0.2 | 33.3* | 0.6 | -9.8 | 0.5 | -14.1
CNc1cc(-c2cnn(CC(C)C)c2)ncn1 | 1.0 | -6.0 | -3.7 | 0.0 | -1.8 | 9.4
CCOC(=O)c1sc(=NC(=O)c2ccc(S(=O)(=O)N(C)c3ccccc3)cc2)n(C)c1C | 1.7 | -1.1 | -5.8 | -0.7 | 4.7 | 27.3*
O=C1CSC(c2ccccc2F)N1c1ccccc1 (stereo not given) | 37.1* | -7.0 | -3.1 | -6.3 | -7.1 | 6.0
CCN1CCN(c2ccc(S(=O)(=O)N3CCCCC3)cc2NC(=O)Cc2ccc(Cl)c(Cl)c2)CC1 | 53.9* | 20.7 | 20.3 | 28.1* | -16.9 | -15.4
Cc1cccc(C)c1C(=NCCN(C)C)c1ccccc1 | 2.5 | 11.4 | 47.6* | -18.1 | -31.3 | -44.0
CCOc1ccc(S(=O)(=O)N2CCCC(C(=O)N3CCOCC3)C2)cc1Cl (stereo not given) | 3.2 | -7.4 | 3.9 | 1.4 | -7.6 | -3.2
Cc1ccc(S(=O)(=O)N2CCN(C(=O)CSc3ccc(F)cc3)CC2)cc1 | 15.5 | 24.0 | 29.0* | -0.2 | 19.2* | 31.8*
COc1ccccc1-c1ccc(/C=C2\C=CC(=O)O2)o1 | 24.0 | 7.8 | 27.1* | 70.4* | -23.8 | -15.0
COC(=O)/C=C/COc1ccccc1[N+](=O)[O-] | 0.4 | -4.6 | -1.2 | -2.4 | 7.0 | 17.8*
CC[N+](C)(CC)CCOC(=O)C1c2ccccc2Oc2ccccc21 | 0.7 | 99.3* | 98.7* | -1.6 | -18.4 | -16.8
CCCCC(=O)N1CCN(c2nc3ccc(Br)cc3s2)CC1 | 12.4 | -0.7 | -11.4 | 7.3 | -3.6 | 19.4*
